{"data": "Published values from different studies", "observed": "cell growth or viability", "note": "Protocols differ between the studies behind these lines."}
{"Compound": "CCO[C@@H](Cc1ccc(OCCn2c(C)ccc2-c2ccc(SC)cc2)cc1)C(=O)O", "cell line": "LX-2", "test": "ATP luminescence", "conditions": "48 h, serum-free", "CC50": "> 50 µM"}
{"Compound": "Cc1ccc(S(=O)(=O)Nc2nc(N)c(-c3nc4ccccc4s3)c(-c3ccc(Cl)cc3)n2)cc1", "cell line": "BGM", "CC50": "0.19 µg/µL"}
{"Compound": "CCOP(=O)(OCC)[C@@H]1C[C@H](n2cc(Cn3cc(C)c(=O)[nH]c3=O)nn2)ON1C (racemic)", "cell line": "human T-lymphocyte", "conditions": "72 h", "CC50": "> 250 µM"}
{"Compound": "CC(C)OC(=O)C(C)(C)Oc1ccc(C(=O)c2ccc(Cl)cc2)cc1", "cell line": "LX-2", "test": "ATP luminescence", "conditions": "48 h, serum-free", "CC50": "> 50 µM"}
{"Compound": "Nc1nc(NS(=O)(=O)c2ccccc2)nc(-c2ccc(F)cc2)c1-c1nc2ccccc2s1", "cell line": "BGM", "CC50": "0.18 µg/µL"}
{"Compound": "O=C(O)/C=C/C=C/c1cccc(Oc2cc(Cl)cc(Cl)c2)c1", "cell line": "Huh-7", "test": "MTT", "conditions": "24 h", "CC50": "> 200 µM"}
{"Compound": "CCOP(=O)(OCC)[C@@H]1C[C@H](n2cc(-c3cccc(F)c3)nn2)ON1C", "cell line": "human T-lymphocyte", "conditions": "72 h", "CC50": "> 250 µM"}
{"Compound": "O=C1OC[C@H]2OC(O)[C@H](O)[C@@H](O)[C@@H]2OC(=O)c2cc(O)c(O)c(O)c2-c2c(O)c(O)c3oc(=O)c4c(c(O)c(O)c5oc(=O)c2c3c54)-c2c1cc(O)c(O)c2O (mixture of isomers)", "cell line": "Huh-7", "test": "MTT", "CC50": "> 5000 µM"}
{"Compound": "CN1CCC(NCc2cccc(-c3ccc(S(=O)(=O)NCc4ccccc4)cc3)c2)CC1", "cell line": "Huh-7", "test": "MTT", "conditions": "24 h", "CC50": "6.84 µM"}
{"Compound": "COc1ccc(NC(=O)N2CCCCN3[C@H](COCCC(=O)O)[C@H](c4ccc(C#Cc5ccccc5)cc4)[C@@H]3C2)cc1", "cell line": "HEK-293T", "CC50": "> 40 µM"}
{"Compound": "NCCN(C(=O)c1ccc(Cl)cc1Cl)c1ccc(OCc2ccc(Cl)cc2)cc1", "cell line": "Huh-7", "test": "MTT", "conditions": "24 h", "CC50": "11.9 µM"}
{"Compound": "CCOP(=O)(OCC)[C@@H]1C[C@@H](n2cc(Cn3ccc(=O)[nH]c3=O)nn2)ON1C (racemic)", "cell line": "human T-lymphocyte", "conditions": "72 h", "CC50": "> 250 µM"}
{"Compound": "O[C@@H](c1cc(C(F)(F)F)nc2c(C(F)(F)F)cccc12)[C@H]1CCCCN1", "cell line": "Huh-7", "test": "MTT", "conditions": "24 h", "CC50": "15.9 µM"}
{"Compound": "CCOP(=O)(OCC)[C@@H]1C[C@H](n2cc(-c3ccccn3)nn2)ON1C", "cell line": "human T-lymphocyte", "conditions": "72 h", "CC50": "> 250 µM"}
{"Compound": "Cc1onc(-c2ccccc2)c1-c1ccc(S(N)(=O)=O)cc1", "cell line": "Huh-7", "test": "MTT", "conditions": "24 h", "CC50": "> 200 µM"}
{"Compound": "CCOP(=O)(OCC)[C@@H]1C[C@@H](n2cc(Cn3ccc(NC(C)=O)nc3=O)nn2)ON1C (racemic)", "cell line": "human T-lymphocyte", "conditions": "72 h", "CC50": "> 250 µM"}
{"Compound": "N=C(N)c1ccc(OCCCCCOc2ccc(C(=N)N)cc2)cc1", "cell line": "Huh-7", "test": "MTT", "conditions": "24 h", "CC50": "9.24 µM"}
{"Compound": "Cc1ccc(S(=O)(=O)Nc2nc(N)c(-c3nc4ccccc4s3)c(-c3ccc(F)cc3)n2)cc1", "cell line": "BGM", "CC50": "0.19 µg/µL"}
